Consider three molecules from ChEMBL document CHEMBL2202955, “Identification of Potent, Selective, Cell-Active Inhibitors of the Histone Lysine Methyltransferase EZH2” (ACS Med Chem Lett, 2012).

Assay [1] has as its target T1, Histone-lysine N-methyltransferase SETMAR (Homo sapiens, UniProt Q53H47).
T1 sequence (Q53H47 whole entry): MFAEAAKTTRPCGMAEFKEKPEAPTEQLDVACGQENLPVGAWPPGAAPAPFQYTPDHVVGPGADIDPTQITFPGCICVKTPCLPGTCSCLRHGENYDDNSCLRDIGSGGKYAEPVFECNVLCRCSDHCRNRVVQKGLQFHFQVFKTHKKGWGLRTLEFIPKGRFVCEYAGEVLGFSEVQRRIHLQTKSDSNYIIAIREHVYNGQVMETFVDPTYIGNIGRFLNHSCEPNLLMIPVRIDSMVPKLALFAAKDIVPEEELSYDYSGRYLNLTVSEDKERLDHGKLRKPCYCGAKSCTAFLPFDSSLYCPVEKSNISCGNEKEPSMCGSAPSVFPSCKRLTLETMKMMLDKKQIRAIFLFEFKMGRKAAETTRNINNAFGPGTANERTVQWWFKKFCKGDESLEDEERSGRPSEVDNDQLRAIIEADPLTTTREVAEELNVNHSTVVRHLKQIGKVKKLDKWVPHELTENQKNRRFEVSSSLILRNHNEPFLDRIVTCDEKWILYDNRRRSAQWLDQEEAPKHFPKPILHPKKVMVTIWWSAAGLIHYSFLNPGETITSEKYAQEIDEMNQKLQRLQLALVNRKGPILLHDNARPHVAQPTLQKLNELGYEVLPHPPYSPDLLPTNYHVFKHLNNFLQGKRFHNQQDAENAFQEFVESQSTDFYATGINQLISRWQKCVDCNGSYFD
The assay is described as follows: Inhibition of SETMAR using histone H3 as substrate preincubated for 10 mins followed by addition of [3H]SAM and incubated for 60 mins. Summed up: (§1)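 Panel of methyltransferases tested for selectivity. […] Values are the mean of at least two independent replicates.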

In assay [2] the target is Protein arginine N-methyltransferase 5 (Homo sapiens, UniProt O14744). Briefly: Inhibition of PRMT5 using histone H3 as substrate preincubated for 10 mins followed by addition of [3H]SAM and incubated for 60 mins. The method in brief:
as §1

Assay [3] concerns the target Protein arginine N-methyltransferase 3 (Homo sapiens, UniProt O60678). Briefly: Inhibition of PRMT3 using histone H3 as substrate preincubated for 10 mins followed by addition of [3H]SAM and incubated for 60 mins. The method in brief: as §1
Assay [4] has as its target Histone-lysine N-methyltransferase SUV39H2 (Homo sapiens, UniProt Q9H5I1). Briefly: Inhibition of SUV39H2 using histone H3 as substrate preincubated for 10 mins followed by addition of [3H]SAM and incubated for 60 mins. The method in brief:
as §1

In assay [5] the target is DNA (cytosine-5)-methyltransferase 3B (Mus musculus, UniProt O88509). Briefly: Inhibition of mouse DNMT3b1 using lambda DNA as substrate preincubated for 10 mins followed by addition of [3H]SAM and incubated for 60 mins. The method in brief:
as §1

The target of assay [6] is EZH2/SUZ12/EED/RBBP7/RBBP4. Briefly: Inhibition of PRC2 complex of FLAG-EZH2, EED, SUZ12, AEBP2 and RbAp48 using histone H3 peptide (21 to 44) as substrate and [3H]SAM after 30 mins. The conditions noted are these: read-out: Ki(app). The assay is classed as protein-complex assay.
In assay [7] the target is T2, Histone-lysine N-methyltransferase EZH2 (Homo sapiens, UniProt Q15910). The assay is described as follows: Inhibition of EZH2-mediated nuclear H3K27 methylation in human HCC1806 cells after 72 hrs by immunofluorescence analysis. Type of assay: cell-based. The method in brief:
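HCC1806 breast cancer cells were exposed to compound for 72 h. Nuclear H3K27me3 was quantified by an immunofluorescence imaging assay and normalized to total H3. Values are the mean of at least three independent replicates.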

For assay [8], the target named is T3, Histone-lysine N-methyltransferase SUV39H1 (Homo sapiens, UniProt O43463).
T3 sequence (O43463 whole entry): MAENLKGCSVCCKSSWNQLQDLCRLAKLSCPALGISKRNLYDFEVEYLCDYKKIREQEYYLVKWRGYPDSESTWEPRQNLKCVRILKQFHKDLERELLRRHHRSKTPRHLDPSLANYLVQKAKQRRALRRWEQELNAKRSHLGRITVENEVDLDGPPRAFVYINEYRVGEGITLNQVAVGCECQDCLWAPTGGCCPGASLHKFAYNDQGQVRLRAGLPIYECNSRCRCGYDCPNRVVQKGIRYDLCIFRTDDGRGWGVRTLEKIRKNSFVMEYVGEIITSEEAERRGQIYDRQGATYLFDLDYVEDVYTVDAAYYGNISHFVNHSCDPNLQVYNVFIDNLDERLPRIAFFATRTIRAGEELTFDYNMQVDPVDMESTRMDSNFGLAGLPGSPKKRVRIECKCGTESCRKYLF
The assay is described as follows: Inhibition of SUV39H1 using histone H3 as substrate preincubated for 10 mins followed by addition of [3H]SAM and incubated for 60 mins. Summed up: as §1

The target in assay [9] is T2, Histone-lysine N-methyltransferase EZH2. Briefly: Inhibition of EZH2-mediated proliferation of human ZR-75-1 cells after 6 days by chemiluminescence analysis. Type of assay: cell-based.
Target sequence in this assay (Q15910 whole entry, looked up): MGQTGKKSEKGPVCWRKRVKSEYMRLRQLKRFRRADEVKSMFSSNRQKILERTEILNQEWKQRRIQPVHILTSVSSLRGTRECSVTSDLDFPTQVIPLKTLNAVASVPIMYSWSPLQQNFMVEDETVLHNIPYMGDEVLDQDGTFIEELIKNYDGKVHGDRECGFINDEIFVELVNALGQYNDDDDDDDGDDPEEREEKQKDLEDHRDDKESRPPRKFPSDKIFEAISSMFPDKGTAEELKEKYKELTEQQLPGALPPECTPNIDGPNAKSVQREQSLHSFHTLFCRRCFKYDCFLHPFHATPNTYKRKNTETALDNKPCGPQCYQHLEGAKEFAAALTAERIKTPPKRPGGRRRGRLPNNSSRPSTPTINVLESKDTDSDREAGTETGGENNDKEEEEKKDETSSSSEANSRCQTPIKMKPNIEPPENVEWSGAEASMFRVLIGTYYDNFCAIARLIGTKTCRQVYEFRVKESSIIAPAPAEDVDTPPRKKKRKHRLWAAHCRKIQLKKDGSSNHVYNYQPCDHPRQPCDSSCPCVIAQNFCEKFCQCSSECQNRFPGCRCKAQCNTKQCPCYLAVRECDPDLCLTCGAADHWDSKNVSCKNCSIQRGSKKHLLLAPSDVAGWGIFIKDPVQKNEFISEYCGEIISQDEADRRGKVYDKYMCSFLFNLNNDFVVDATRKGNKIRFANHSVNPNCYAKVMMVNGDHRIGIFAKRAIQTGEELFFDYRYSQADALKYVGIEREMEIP
For assay [10] the target is unchanged. The assay is described as follows: Inhibition of EZH2-mediated nuclear H3K27 methylation in human HCC1806 cells at >1000 nM after 72 hrs by immunofluorescence analysis. The assay is classed as cell-based. The method in brief:
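HCC1806 breast cancer cells were exposed to compound for 72 h. Nuclear H3K27me3 was quantified by an immunofluorescence imaging assay and normalized to total H3. […] Values are the mean of at least three independent replicates.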
Target sequence in this assay (Q15910 whole entry, looked up): as above

For assay [11] the target is unchanged. Briefly: Inhibition of EZH2-mediated proliferation of human DU145 cells after 6 days by chemiluminescence analysis. Type of assay: cell-based. Particulars: DU-145.
Target sequence in this assay (Q15910 whole entry, looked up): as above
The target is the same in assay [12]. The assay is described as follows: Inhibition of EZH2-mediated proliferation of human PC3 cells after 6 days by chemiluminescence analysis. The assay is classed as cell-based. Particulars: PC-3.
Target sequence in this assay (Q15910 whole entry, looked up): as above
Assay [13] has the same target. The assay is described as follows: Inhibition of EZH2-mediated proliferation of human […] cells after 6 days by chemiluminescence analysis. The assay is classed as cell-based.
Target sequence in this assay (Q15910 whole entry, looked up): as above
For assay [14] the target is unchanged. Briefly: Inhibition of EZH2-mediated proliferation of human SKBR3 cells after 6 days by chemiluminescence analysis. The assay is classed as cell-based. The conditions noted are these: SK-BR-3.
Target sequence in this assay (Q15910 whole entry, looked up): as above
The target of assay [15] is Histone-lysine N-methyltransferase 2D (Homo sapiens, UniProt O14686). Briefly: Inhibition of MLL2 using core histone as substrate preincubated for 10 mins followed by addition of [3H]SAM and incubated for 60 mins. Summed up:
as §1

The target in assay [16] is Histone-lysine N-methyltransferase 2A (Homo sapiens, UniProt Q03164). The assay is described as follows: Inhibition of MLL1 using core histone as substrate preincubated for 10 mins followed by addition of [3H]SAM and incubated for 60 mins. Summed up:
as §1

Assay [17] deals with Histone-lysine N-methyltransferase 2C (Homo sapiens, UniProt Q8NEZ4). The assay is described as follows: Inhibition of MLL3 using core histone as substrate preincubated for 10 mins followed by addition of [3H]SAM and incubated for 60 mins. The method in brief:
as §1

In assay [18] the target is Histone-lysine N-methyltransferase 2B (Homo sapiens, UniProt Q9UMN6). Briefly: Inhibition of MLL4 using core histone as substrate preincubated for 10 mins followed by addition of [3H]SAM and incubated for 60 mins. The method in brief: as §1

Broadly, the IC50 is the concentration needed to halve the response being measured. Read a high IC50 as a need for much substance. As usually defined, the inhibition is the change of the read-out against control, counted positive when it falls.

Activity calls are given as the source filed them. The rule behind the calls is not given here. Where only a bound is given, the exact number is not on record here.

Sequence of Protein arginine N-methyltransferase 5 (O14744 whole entry): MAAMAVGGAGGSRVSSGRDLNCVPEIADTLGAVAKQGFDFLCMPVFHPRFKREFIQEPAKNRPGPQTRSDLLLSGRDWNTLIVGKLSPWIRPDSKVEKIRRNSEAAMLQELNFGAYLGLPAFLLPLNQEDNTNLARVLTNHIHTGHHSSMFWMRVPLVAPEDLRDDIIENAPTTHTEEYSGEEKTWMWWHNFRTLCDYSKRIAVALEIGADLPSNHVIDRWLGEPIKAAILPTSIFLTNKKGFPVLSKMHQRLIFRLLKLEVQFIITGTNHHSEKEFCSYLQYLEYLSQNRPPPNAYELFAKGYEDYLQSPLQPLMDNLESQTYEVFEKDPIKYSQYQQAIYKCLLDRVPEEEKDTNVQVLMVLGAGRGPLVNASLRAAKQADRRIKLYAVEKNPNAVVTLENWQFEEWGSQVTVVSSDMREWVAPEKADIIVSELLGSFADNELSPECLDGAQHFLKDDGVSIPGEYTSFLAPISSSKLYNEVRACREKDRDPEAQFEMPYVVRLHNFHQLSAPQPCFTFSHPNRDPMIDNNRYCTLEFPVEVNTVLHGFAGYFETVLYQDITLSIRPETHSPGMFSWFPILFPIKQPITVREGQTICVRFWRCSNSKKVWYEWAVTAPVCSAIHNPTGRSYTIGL
Sequence of Protein arginine N-methyltransferase 3 (O60678 whole entry): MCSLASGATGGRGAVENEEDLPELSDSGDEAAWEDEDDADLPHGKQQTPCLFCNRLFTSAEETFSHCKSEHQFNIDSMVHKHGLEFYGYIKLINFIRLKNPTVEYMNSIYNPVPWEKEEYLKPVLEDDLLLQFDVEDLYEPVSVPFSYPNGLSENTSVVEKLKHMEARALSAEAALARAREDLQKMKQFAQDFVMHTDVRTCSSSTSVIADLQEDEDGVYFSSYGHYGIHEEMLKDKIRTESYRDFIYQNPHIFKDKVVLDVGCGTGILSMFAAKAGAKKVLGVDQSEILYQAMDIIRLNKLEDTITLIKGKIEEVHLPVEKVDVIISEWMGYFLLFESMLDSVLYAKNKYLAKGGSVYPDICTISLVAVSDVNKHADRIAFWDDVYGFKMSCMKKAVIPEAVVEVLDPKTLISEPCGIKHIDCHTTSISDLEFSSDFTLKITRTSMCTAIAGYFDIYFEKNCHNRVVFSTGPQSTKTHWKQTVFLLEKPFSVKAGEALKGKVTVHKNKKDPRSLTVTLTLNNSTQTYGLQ
Sequence of Histone-lysine N-methyltransferase SUV39H2 (Q9H5I1 whole entry): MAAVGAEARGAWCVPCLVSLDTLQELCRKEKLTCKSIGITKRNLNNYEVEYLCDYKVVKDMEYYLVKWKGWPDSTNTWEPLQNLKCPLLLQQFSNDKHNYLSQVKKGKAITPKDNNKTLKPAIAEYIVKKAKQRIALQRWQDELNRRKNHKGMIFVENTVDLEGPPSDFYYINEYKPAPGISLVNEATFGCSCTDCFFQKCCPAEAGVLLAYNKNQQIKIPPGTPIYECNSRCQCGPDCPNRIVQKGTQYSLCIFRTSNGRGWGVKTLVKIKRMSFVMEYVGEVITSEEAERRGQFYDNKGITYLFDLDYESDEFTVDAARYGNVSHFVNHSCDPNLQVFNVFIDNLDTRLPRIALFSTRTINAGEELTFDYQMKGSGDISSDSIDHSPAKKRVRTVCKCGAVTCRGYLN

For `CCCc1cc(C)[nH]c(=O)c1CNC(=O)c1cc(-c2ccc(N3CCN(C)CC3)nc2)cc2c1cnn2C(C)C`, the IC50 in assay [1] was over 100 µM; in assay [2] it was over 100 µM; in assay [3], 54 µM; in assay [4], over 100 µM; in [5], over 100 µM; in assay [7], 79 nM. In assay [8], this molecule displayed a concentration for half-maximal inhibition (IC50) of over 100 µM. For the same molecule, in assay [6], the Ki stood at 0.6 nM.
In the case of `Cc1cc(C)c(CNC(=O)c2cc(-c3ccc(N4CCN(C)CC4)nc3)cc3c2cnn3C(C)C)c(=O)[nH]1`, the inhibition result in assay [9], in assay [11], in assay [12], in [13] and in assay [14] was “Active” in each case. Moreover, the inhibition in assay [10] was over 90%; in [7], “Dose-dependent effect”. Moreover, the half-maximal inhibitory concentration (IC50) in [1] is over 100 µM; in [2], over 100 µM; in assay [3], over 100 µM; in [4], over 100 µM; in assay [5] it was over 100 µM; in assay [7], 324 nM. The same molecule had an IC50 in assay [8] of over 100 µM. Moreover, the Ki in assay [6] stood at 7.9 nM.
`CCCc1cc(C)[nH]c(=O)c1CNC(=O)c1cc(-c2ccnc(N3CCN(C)CC3)c2)cc2c1cnn2C(C)C`: the concentration for half-maximal inhibition (IC50) in [1] was over 100 µM; in assay [2] it was over 100 µM; in assay [3] it was 74 µM; in assay [4], 123 µM; in assay [5], over 100 µM; in assay [15], over 100 µM. The IC50 in [16] is over 100 µM; in [7] it was 174 nM; in [8], over 100 µM; in [17] it was over 100 µM; in [18] it was over 100 µM. Further, the Ki in assay [6] worked out at 1.2 nM.
